What all share (type): functional, Homo sapiens
The subject of experiment [1] is K562. The experiment is described as follows: Rhodamine-123 accumulation in K562 cells with or without expression of PGP protein at a concentration of 0.01 uM. An outline of the steps:
(§1)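 K562R (adriamycin-resistant, Pgp-expressing) cells, kept under continuous 10^-6 M adriamycin, were washed twice and suspended at 10⁶ cells/mL in RPMI. Modulator was added for 15 min at 37 °C, then rhodamine-123 at 0.05 µg/mL final for 1 h at 37 °C. Fluorescence at […] was read by flow cytometry in arbitrary units, as the mean of at least 3 independent experiments.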

For experiment [2], the system named is K562. The experiment is described as follows: Rhodamine-123 accumulation in K562 cells with or without expression of PGP protein at a concentration of 1 uM. In short, it runs like this: as §1
The subject of experiment [3] is K562. The experiment is described as follows: Rhodamine-123 accumulation in K562 cells with or without expression of PGP protein at a concentration of 1 nM. An outline of the steps: as §1
The test system of experiment [4] is K562. The experiment can be described thus: Rhodamine-123 accumulation in K562 cells with or without expression of PGP protein at a concentration of 0.1 uM. In short, it runs like this:
as §1

As to `COc1cc(OC)c2c(c1)O/C(=C\c1ccccc1)C2=O`, the Rhodamine-123 accumulation with K562 [1] is reported as 178 arbitrary units; in the experiment with K562 [2] it was 249 arbitrary units; with K562 [3] it was 40 arbitrary units; in the experiment with K562 [4] it was 203 arbitrary units.
With `O=C(c1cc(=O)c2c(O)cccc2o1)N1CCN(Cc2ccccc2)CC1`, the Rhodamine-123 accumulation in the experiment with K562 [1] is reported as 72 arbitrary units; in the experiment with K562 [2], 136 arbitrary units; with K562 [3], 45 arbitrary units; with K562 [4] it was 95 arbitrary units.
In the same order, the values of `COc1cc(OC)c2c(O)c(-c3ccccc3)cnc2c1` are 43 arbitrary units, 82 arbitrary units, 36 arbitrary units and 55 arbitrary units.
In the same order, the values of `CCN1CCN(C(=O)c2cc(=O)c3c(O)cccc3o2)CC1` are 44 arbitrary units, 85 arbitrary units, 40 arbitrary units and 47 arbitrary units.
In the same order, the values of `O=C(NCc1ccc(Cl)cc1)c1cc(=O)c2c(O)cccc2o1` are 42 arbitrary units, 46 arbitrary units, 50 arbitrary units and 45 arbitrary units.
As to `CN1CCN(C(=O)c2cc(=O)c3c(O)cccc3o2)CC1`, the Rhodamine-123 accumulation in the experiment with K562 [1] is 134 arbitrary units; in the experiment on K562 [2], 207 arbitrary units; with K562 [3], 76 arbitrary units; in the experiment on K562 [4] it was 138 arbitrary units.
In the same order, the values of `O=C(c1cc(=O)c2c(O)cccc2o1)N1CCN(c2ccccc2)CC1` are 40 arbitrary units, 82 arbitrary units, 39 arbitrary units and 57 arbitrary units.
In the same order, the values of `O=C(c1cc(=O)c2c(O)cccc2o1)N1CCOCC1` are 41 arbitrary units, 42 arbitrary units, 39 arbitrary units and 44 arbitrary units.
With `O=C(c1ccccc1)N1CCN(C(=O)c2cc(=O)c3c(O)cccc3o2)CC1`, the Rhodamine-123 accumulation in the experiment on K562 [1] was 45 arbitrary units; in the experiment on K562 [2] it was 42 arbitrary units; in the experiment with K562 [3] it was 38 arbitrary units; in the experiment on K562 [4], 47 arbitrary units.
Regarding `COc1cc(OC)c2c(=O)c(-c3ccccc3)coc2c1` [5,7-DIMETHOXYISOFLAVONE], the Rhodamine-123 accumulation is reported as 54 arbitrary units in the experiment on K562 [1], 49 arbitrary units in the experiment with K562 [2], 40 arbitrary units with K562 [3] and 46 arbitrary units with K562 [4].
In the same order, the values of `C/C=C/C[C@@H](C)[C@@H](O)[C@H]1C(=O)N[C@@H](CC)C(=O)N(C)CC(=O)N(C)[C@@H](CC(C)C)C(=O)N[C@@H](C(C)C)C(=O)N(C)[C@@H](CC(C)C)C(=O)N[C@@H](C)C(=O)N[C@H](C)C(=O)N(C)[C@@H](CC(C)C)C(=O)N(C)[C@@H](CC(C)C)C(=O)N(C)[C@@H](C(C)C)C(=O)N1C` [CYCLOSPORINE] are 80 arbitrary units, 102 arbitrary units, 72 arbitrary units and 87 arbitrary units.
In the same order, the values of `O=C(c1cc(=O)c2c(O)cccc2o1)N1CCCCC1` are 46 arbitrary units, 45 arbitrary units, 43 arbitrary units and 44 arbitrary units.
For `CC(=O)N1CCN(C(=O)c2cc(=O)c3c(O)cccc3o2)CC1`, the Rhodamine-123 accumulation in the experiment on K562 [1] worked out at 43 arbitrary units; in the experiment with K562 [2] it was 38 arbitrary units; with K562 [3], 41 arbitrary units; in the experiment with K562 [4] it was 37 arbitrary units.
